Series [1] has as its system mammalian cell line. Description: Cell viability in a mammalian cell line. The format is cell-based. Particulars: note [21].
Series [2] deals with T1, GST-Bfl-1 (Homo sapiens, UniProt Q16548).
T1 sequence (Q16548 1-175): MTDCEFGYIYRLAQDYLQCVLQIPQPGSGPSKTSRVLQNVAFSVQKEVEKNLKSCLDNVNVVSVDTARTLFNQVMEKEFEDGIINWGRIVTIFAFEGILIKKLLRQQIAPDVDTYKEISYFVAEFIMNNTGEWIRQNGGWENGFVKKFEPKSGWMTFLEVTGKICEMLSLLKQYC
Description: High-throughput fluorescence polarization. The format is binding. The settings on record: result in words.

The target in series [3] is T1, GST-Bfl-1. In words: LanthaScreen TR-FRET assay, FITC-Bid BH3 peptide / GST-tagged protein. It counts as binding. The settings on record: result in words. The procedure, abridged:
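Test compound at 10 concentrations (2-fold serial dilution, 10% DMSO), in duplicate wells. Preincubated 1 h at 4 °C with GST-Bfl-1 (7.4 nM working solution, Bis-Tris pH 7.0 buffer). Then FITC-Bid (5.6 nM) plus Tb-antibody (2.5 nM) working solution added, 4 h at room temperature in the dark. Read in time-resolved mode: excitation 340 nm, 0.1 ms delay, 1 ms integration, 5 reads averaged. Signal is the 520/490 nm ratio. Controls were buffer without protein and DMSO.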
On the technique in general: In TR-FRET formats the signal depends on donor and acceptor labels being close together.

Series [4] has as its system H69AR small cell lung tumor cell. In words: Cell-based viability study, tumor cell growth. Also noted: species or system human. Particulars: concentration of 10 μM; note [21].

Entries after “also recorded” stand apart in the source; their conditions may differ.

As to `O=C1C(Cl)=C(N2CCCCC2)C(=O)N1c1ccc(Cl)c(Cl)c1` [Compound 19], the “Effect on cell viability” value in series [1] (15 μg/mL) was “decreased cell viability”.

For the compound `C[C@@H]1CN(C2=C(Cl)C(=O)N(c3ccc(Cl)c(Cl)c3)C2=O)CCN1` [Compound 24], in series [2], the “Potency of Bfl-1 inhibition in words (FP / assay not specified)” value is on record as “equipotent to original hit 1; also recorded: Submicromolar”.

Turning to `O=C1C(Cl)=C(N2CCN(C/C=C/c3ccccc3)CC2)C(=O)N1c1ccc(Cl)c(Cl)c1` [Compound 38], the “Potency of Bfl-1 inhibition in words (FP / assay not specified)” value in series [2] is listed as “Submicromolar”.

Consider `CN1CCN(C2=C(Cl)C(=O)N(c3ccc(Cl)c(Cl)c3)C2=O)CC1` [Compound 1], for which, in series [2], the “Potency of Bfl-1 inhibition in words (FP / assay not specified)” value is given as “submicromolar potency”. In addition, in series [3], the “Potency of Bfl-1 inhibition in words (TR-FRET)” value is reported as “submicromolar potency”. Further, the “Inhibition of human H69AR small cell lung tumor cell growth” value in series [4] is “inhibition of human H69AR small cell lung tumor cell growth was observed”.

Take `O=C1C(Cl)=C(N2CCN(CCO)CC2)C(=O)N1c1ccc(Cl)c(Cl)c1` [Compound 28]: in series [2], the “Potency of Bfl-1 inhibition in words (FP / assay not specified)” value is reported as “Submicromolar”.

Consider `CN(C)C1=C(Cl)C(=O)N(c2ccc(Cl)c(Cl)c2)C1=O` [Compound 21], for which, in series [2], the “Potency of Bfl-1 inhibition in words (FP / assay not specified)” value is “equipotent to original hit 1; also recorded: Submicromolar”. In addition, the “Effect on cell viability in a mammalian cell line” value in series [1] (concentration not given) is given as “not inhibitory to cell viability”.

As for `O=C1C(Cl)=C(N2CCN(CCOCCO)CC2)C(=O)N1c1ccc(Cl)c(Cl)c1` [Compound 29], in series [2], the “Potency of Bfl-1 inhibition in words (FP / assay not specified)” value is recorded as “Submicromolar”.

For the compound `O=C1C(Cl)=C(N2CCOCC2)C(=O)N1c1ccc(Cl)c(Cl)c1` [Compound 22], in series [2], the “Potency of Bfl-1 inhibition in words (FP / assay not specified)” value is given as “equipotent to original hit 1; also recorded: Submicromolar”.

The values above are taken from paper PMC2987701 (Bioorganic & medicinal chemistry letters, 2010).
